This note sets out measurements from ChEMBL document CHEMBL2331250, “Synthesis of an MIF-1 analogue containing enantiopure (S)-α-trifluoromethyl-proline and biological evaluation on nociception” (Eur J Med Chem, 2013).

The source made the active and inactive calls. Residues, ends and D or L forms follow the SMILES beside them.

What all share (type): functional, organism-based
In test [1] the test system is Rattus norvegicus. As to the kind of experiment: Analgesic activity in Wistar rats assessed as increase in latency of response to pain at 1 mg/kg, ip measured after 15 to 45 mins by hot plate test. Details: dose 1 mg/kg. In a few lines: (§1)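 Male Wistar rats (180–200 g), 12 h light/dark cycle, food and water ad libitum, tested 09.00–12.00, five rats per group. Peptide given i.p. in sterile 0.9% saline. Pretreatment agents (naloxone or L-Arg at 1 mg/kg, L-NAME at 10 mg/kg, i.p.) were given 20 min before the peptide. Readings began 15 min after peptide injection. Hot plate at 55 ± 0.5 °C; latency measured to first paw licking or jump; 30 s cut-off. Mean ± S.E.M., ANOVA, P < 0.05.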

The subject of test [2] is Rattus norvegicus. As to the kind of experiment: Analgesic activity in Wistar rats assessed as increase in mechanical nociceptive threshold at 1 mg/kg, ip measured after 15 to 30 mins by paw pressure test. Details: dose 1 mg/kg. Summed up: (§2)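 Male Wistar rats (180–200 g), five per group, tested 09.00–12.00. Peptide given i.p. in sterile 0.9% saline. Pretreatment agents (naloxone or L-Arg at 1 mg/kg, L-NAME at 10 mg/kg, i.p.) were given 20 min before the peptide. Readings began 15 min after peptide injection. Randall-Selitto analgesimeter applied pressure to the hind paw; threshold was the pressure (g) eliciting squeak or struggle; 500 g cut-off. Mean ± S.E.M., ANOVA.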

Test [3] has as its system Rattus norvegicus. As to the kind of experiment: Analgesic activity in Wistar rats assessed as increase in mechanical nociceptive threshold at 1 mg/kg, ip treated 20 mins after 1 mg/kg, ip NO donor, L-arginine challenge measured after 15 to 45 mins by paw pressure test. Summed up: as §2
For test [4], the system named is Rattus norvegicus. As to the kind of experiment: Analgesic activity in Wistar rats assessed as increase in latency of response to pain at 1 mg/kg, ip treated 20 mins after 1 mg/kg, ip […] opiate receptor antagonist, naloxone challenge measured after 15 to 30 mins by hot plate test. Summed up:
as §1
(Thermal pain tests record how soon the animal reacts.)

Test [5] relates to Rattus norvegicus. As to the kind of experiment: Analgesic activity in Wistar rats assessed as increase in mechanical nociceptive threshold at 1 mg/kg, ip treated 20 mins after 1 mg/kg, ip […] opiate receptor antagonist, naloxone challenge measured after 15 to 30 mins by paw pressure test. Summed up:
as §2

The test system of test [6] is Rattus norvegicus. As to the kind of experiment: Analgesic activity in Wistar rats assessed as increase in latency of response to pain at 1 mg/kg, ip treated 20 mins after 1 mg/kg, ip NO donor, L-arginine challenge measured after 15 to 45 mins by hot plate test. In a few lines:
as §1

Test [7] relates to Rattus norvegicus. As to the kind of experiment: Analgesic activity in Wistar rats assessed as increase in mechanical nociceptive threshold at 1 mg/kg, ip treated 20 mins after 10 mg/kg, ip NOS inhibitor, L-NAME challenge measured after 15 to 45 mins by paw pressure test. In a few lines:
as §2

Test [8] has as its system Rattus norvegicus. As to the kind of experiment: Analgesic activity in Wistar rats assessed as increase in latency of response to pain at 1 mg/kg, ip treated 20 mins after 10 mg/kg, ip NOS inhibitor, L-NAME challenge measured after 15 to 45 mins by hot plate test. In a few lines:
as §1

For test [9], the system named is Rattus norvegicus. As to the kind of experiment: Analgesic activity in Wistar rats assessed as increase in mechanical nociceptive threshold at 1 mg/kg, ip measured after 15 mins by paw pressure test. Details: dose 1 mg/kg. In a few lines: as §2
In test [10] the test system is Rattus norvegicus. As to the kind of experiment: Analgesic activity in Wistar rats assessed as increase in latency of response to pain at 1 mg/kg, ip measured after 15 mins by hot plate test. Details: dose 1 mg/kg. Summed up:
as §1

For the compound `CC(C)C[C@H](NC(=O)[C@]1(C(F)(F)F)CCCN1)C(=O)NCC(N)=O`, the result with Rattus norvegicus [1], with Rattus norvegicus [3], in the test on Rattus norvegicus [4], with Rattus norvegicus [5], with Rattus norvegicus [6] and in the test with Rattus norvegicus [7] was inactive. For the same compound, the result in the test with Rattus norvegicus [8] was inactive. Moreover, the outcome in the test on Rattus norvegicus [2] was Active.
As to `CC(C)C[C@H](NC(=O)[C@@H]1CCCN1)C(=O)NCC(N)=O` (H-Pro-Leu-Gly-NH2), the result with Rattus norvegicus [3], in the test on Rattus norvegicus [4], in the test on Rattus norvegicus [5], in the test with Rattus norvegicus [9], with Rattus norvegicus [6] and with Rattus norvegicus [7] was inactive. Moreover, the result with Rattus norvegicus [8] was inactive. Also, the result in the test with Rattus norvegicus [10] was Active.
